Experimental data: ChEMBL document CHEMBL1130231, “Betidamino acid scan of the GnRH antagonist acyline” (J Med Chem, 1997)

Molecular target: T1, Gonadotropin-releasing hormone receptor (Rattus norvegicus, UniProt P30969)
T1 sequence (P30969 whole entry): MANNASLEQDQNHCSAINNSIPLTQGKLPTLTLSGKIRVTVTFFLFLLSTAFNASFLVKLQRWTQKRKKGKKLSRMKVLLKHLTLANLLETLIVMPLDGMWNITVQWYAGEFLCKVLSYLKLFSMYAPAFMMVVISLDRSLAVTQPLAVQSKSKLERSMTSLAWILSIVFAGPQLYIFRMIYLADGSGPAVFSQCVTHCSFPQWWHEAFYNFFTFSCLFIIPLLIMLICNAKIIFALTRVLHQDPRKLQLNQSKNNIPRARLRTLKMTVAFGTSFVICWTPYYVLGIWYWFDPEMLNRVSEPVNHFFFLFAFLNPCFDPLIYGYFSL
Test: Inhibition of binding of radiolabeled histrelin to Gonadotropin-releasing hormone receptor (GnRHr) in rat pituitary gland membranes
Format: cell membranes, Membrane
Method in brief: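 Rat anterior pituitary membranes (male and female glands equal numbers), homogenized in 0.32 M sucrose/aprotinin, 4000g pellet, diluted 15-fold in 10 mM Hepes, 0.2% BSA, pH 7.6. Filtration onto PEI-treated glass filters, scintillation counting. IC50 in nM, duplicate, n = 1.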

Row | SMILES | IC50
1 | CC(=O)Nc1ccc(C[C@H](NC(=O)[C@H](CO)NC(=O)[C@H](Cc2cccnc2)NC(=O)[C@@H](Cc2ccc(Cl)cc2)NC(=O)[C@@H](Cc2ccc3ccccc3c2)NC(C)=O)C(=O)N[C@H](Cc2ccc(NC(C)=O)cc2)C(=O)N[C@@H](CC(C)C)C(=O)N[C@@H](CCCCNC(C)C)C(=O)N2CCC[C@H]2C(=O)N[C@H](C)C(N)=O)cc1 | 0.23 nM
2 | CC(=O)Nc1ccc(C[C@H](NC(=O)[C@H](CO)NC(=O)[C@@H](NC(=O)c2ccncc2)NC(=O)[C@@H](Cc2ccc(Cl)cc2)NC(=O)[C@@H](Cc2ccc3ccccc3c2)NC(C)=O)C(=O)N[C@H](Cc2ccc(NC(C)=O)cc2)C(=O)N[C@@H](CC(C)C)C(=O)N[C@@H](CCCCNC(C)C)C(=O)N2CCC[C@H]2C(=O)N[C@H](C)C(N)=O)cc1 (single isomer, unassigned) | 1.4 nM
3 | CC(=O)Nc1ccc(C[C@H](NC(=O)[C@H](CO)NC(=O)[C@@H](Cc2cccnc2)NC(=O)[C@@H](Cc2ccc(Cl)cc2)NC(=O)[C@@H](Cc2ccc3ccccc3c2)NC(C)=O)C(=O)N[C@H](Cc2ccc(NC(C)=O)cc2)C(=O)N[C@@H](CC(C)C)C(=O)N[C@@H](CCCCNC(C)C)C(=O)N2CCC[C@H]2C(=O)N[C@H](C)C(N)=O)cc1 | 0.3 nM
4 | CC(=O)Nc1ccc(C[C@H](NC(=O)[C@H](CO)NC(=O)[C@@H](Cc2cccnc2)NC(=O)[C@@H](Cc2ccc(Cl)cc2)NC(=O)[C@@H](Cc2ccc3ccccc3c2)NC(C)=O)C(=O)N[C@H](Cc2ccc(NC(C)=O)cc2)C(=O)N[C@@H](CC(C)C)C(=O)N[C@@H](CCCCNC(C)C)C(=O)N2CCC[C@H]2C(=O)N[C@@H](C)C(N)=O)cc1 | 0.38 nM
5 | CC(=O)Nc1ccc(C[C@H](NC(=O)[C@H](CO)NC(=O)[C@@H](Cc2cccnc2)NC(=O)[C@H](NC(=O)c2cnccn2)NC(=O)[C@@H](Cc2ccc3ccccc3c2)NC(C)=O)C(=O)N[C@H](Cc2ccc(NC(C)=O)cc2)C(=O)N[C@@H](CC(C)C)C(=O)N[C@@H](CCCCNC(C)C)C(=O)N2CCC[C@H]2C(=O)N[C@H](C)C(N)=O)cc1 (single isomer, unassigned) | 1700 nM
6 | CC(=O)Nc1ccc(C[C@H](NC(=O)[C@H](NC=O)NC(=O)[C@@H](Cc2cccnc2)NC(=O)[C@@H](Cc2ccc(Cl)cc2)NC(=O)[C@@H](Cc2ccc3ccccc3c2)NC(C)=O)C(=O)N[C@H](Cc2ccc(NC(C)=O)cc2)C(=O)N[C@@H](CC(C)C)C(=O)N[C@@H](CCCCNC(C)C)C(=O)N2CCC[C@H]2C(=O)N[C@H](C)C(N)=O)cc1 | 0.84 nM
7 | CC(=O)Nc1ccc(C[C@H](NC(=O)[C@H](CO)NC(=O)[C@@H](Cc2cccnc2)NC(=O)[C@@H](Cc2ccc(Cl)cc2)NC(=O)[C@@H](Cc2ccc3ccccc3c2)NC(C)=O)C(=O)N[C@@H](C(=O)N[C@@H](CC(C)C)C(=O)N[C@@H](CCCCNC(C)C)C(=O)N2CCC[C@H]2C(=O)N[C@H](C)C(N)=O)N(C)C(=O)c2ccc(NC(C)=O)cc2)cc1 (mixture of isomers) | 1.9 nM
8 | CC(=O)Nc1ccc(C[C@H](NC(=O)[C@H](CO)NC(=O)[C@@H](Cc2cccnc2)NC(=O)[C@@H](Cc2ccc(Cl)cc2)NC(=O)[C@@H](NC(C)=O)N(C)C(=O)c2ccc3ccccc3c2)C(=O)N[C@H](Cc2ccc(NC(C)=O)cc2)C(=O)N[C@@H](CC(C)C)C(=O)N[C@@H](CCCCNC(C)C)C(=O)N2CCC[C@H]2C(=O)N[C@H](C)C(N)=O)cc1 (single isomer, unassigned) | 0.3 nM
9 | CC(=O)Nc1ccc(C[C@H](NC(=O)[C@H](CO)NC(=O)[C@@H](Cc2cccnc2)NC(=O)[C@@H](Cc2ccc(Cl)cc2)NC(=O)[C@@H](Cc2ccc3ccccc3c2)NC(C)=O)C(=O)N[C@H](Cc2ccc(NC(C)=O)cc2)C(=O)N[C@@H](CC(C)C)C(=O)N[C@@H](C(=O)N2CCC[C@H]2C(=O)N[C@H](C)C(N)=O)N(C)C(=O)CCNC(C)C)cc1 (single isomer, unassigned) | 2.4 nM
10 | CC(=O)Nc1ccc(C[C@H](NC(=O)[C@H](CO)NC(=O)[C@@H](Cc2cccnc2)NC(=O)[C@@H](Cc2ccc(Cl)cc2)NC(=O)[C@@H](Cc2ccc3ccccc3c2)NC(C)=O)C(=O)N[C@H](Cc2ccc(NC(C)=O)cc2)C(=O)N[C@@H](CC(C)C)C(=O)N[C@H](C(=O)N2CCC[C@H]2C(=O)N[C@H](C)C(N)=O)N(C)C(=O)CCNC(C)C)cc1 (single isomer, unassigned) | 0.5 nM
11 | CC(=O)Nc1ccc(C[C@H](NC(=O)[C@H](NC(=O)CO)NC(=O)[C@@H](Cc2cccnc2)NC(=O)[C@@H](Cc2ccc(Cl)cc2)NC(=O)[C@@H](Cc2ccc3ccccc3c2)NC(C)=O)C(=O)N[C@H](Cc2ccc(NC(C)=O)cc2)C(=O)N[C@@H](CC(C)C)C(=O)N[C@@H](CCCCNC(C)C)C(=O)N2CCC[C@H]2C(=O)N[C@H](C)C(N)=O)cc1 (single isomer, unassigned) | 0.3 nM
12 | CN[C@@H](NC(=O)[C@@H]1CCCN1C(=O)[C@H](CCCCNC(C)C)NC(=O)[C@H](CC(C)C)NC(=O)[C@@H](Cc1ccc(NC(C)=O)cc1)NC(=O)[C@H](Cc1ccc(NC(C)=O)cc1)NC(=O)[C@H](CO)NC(=O)[C@@H](Cc1cccnc1)NC(=O)[C@@H](Cc1ccc(Cl)cc1)NC(=O)[C@@H](Cc1ccc2ccccc2c1)NC(C)=O)C(N)=O | 0.9 nM
13 | CC(=O)Nc1ccc(C[C@H](NC(=O)[C@H](CO)NC(=O)[C@@H](Cc2cccnc2)NC(=O)[C@@H](Cc2ccc(Cl)cc2)NC(=O)[C@@H](Cc2ccc3ccccc3c2)NC(C)=O)C(=O)N[C@H](Cc2ccc(NC(C)=O)cc2)C(=O)N[C@@H](CC(C)C)C(=O)N[C@@H](CCCCNC(C)C)C(=O)N2CCC[C@H]2C(=O)N[C@@H](NC=O)C(N)=O)cc1 (single isomer, unassigned) | 0.62 nM
14 | CC(=O)Nc1ccc(C[C@H](NC(=O)[C@H](CO)NC(=O)[C@H](NC(=O)c2ccncc2)NC(=O)[C@@H](Cc2ccc(Cl)cc2)NC(=O)[C@@H](Cc2ccc3ccccc3c2)NC(C)=O)C(=O)N[C@H](Cc2ccc(NC(C)=O)cc2)C(=O)N[C@@H](CC(C)C)C(=O)N[C@@H](CCCCNC(C)C)C(=O)N2CCC[C@H]2C(=O)N[C@H](C)C(N)=O)cc1 (single isomer, unassigned) | 220 nM
15 | CC(=O)Nc1ccc(C[C@H](NC(=O)[C@H](CO)NC(=O)[C@@H](Cc2cccnc2)NC(=O)[C@@H](Cc2ccc(Cl)cc2)NC(=O)[C@@H](Cc2ccc3ccccc3c2)NC(C)=O)C(=O)N[C@H](Cc2ccc(NC(C)=O)cc2)C(=O)N[C@@H](CC(C)C)C(=O)N[C@@H](CCCCNC(C)C)C(=O)N2CCC[C@H]2C(=O)N[C@H](N)C(N)=O)cc1 | 0.48 nM
16 | CC(=O)Nc1ccc(C[C@@H](NC(=O)[C@H](NC(=O)c2ccc(O)cc2)NC(=O)[C@H](CO)NC(=O)[C@@H](Cc2cccnc2)NC(=O)[C@@H](Cc2ccc(Cl)cc2)NC(=O)[C@@H](Cc2ccc3ccccc3c2)NC(C)=O)C(=O)N[C@@H](CC(C)C)C(=O)N[C@@H](CCCCNC(C)C)C(=O)N2CCC[C@H]2C(=O)N[C@H](C)C(N)=O)cc1 | 0.3 nM
17 | CC(=O)Nc1ccc(C[C@H](NC(=O)[C@H](CO)NC(=O)[C@@H](Cc2cccnc2)NC(=O)[C@@H](Cc2ccc(Cl)cc2)NC(=O)[C@H](Cc2ccc3ccccc3c2)NC(C)=O)C(=O)N[C@H](Cc2ccc(NC(C)=O)cc2)C(=O)N[C@@H](CC(C)C)C(=O)N[C@@H](CCCCNC(C)C)C(=O)N2CCC[C@H]2C(=O)N[C@H](C)C(N)=O)cc1 | 0.64 nM
18 | CC(=O)Nc1ccc(C[C@H](NC(=O)[C@@H](NC=O)NC(=O)[C@@H](Cc2cccnc2)NC(=O)[C@@H](Cc2ccc(Cl)cc2)NC(=O)[C@@H](Cc2ccc3ccccc3c2)NC(C)=O)C(=O)N[C@H](Cc2ccc(NC(C)=O)cc2)C(=O)N[C@@H](CC(C)C)C(=O)N[C@@H](CCCCNC(C)C)C(=O)N2CCC[C@H]2C(=O)N[C@H](C)C(N)=O)cc1 (single isomer, unassigned) | 0.63 nM
19 | CC(=O)Nc1ccc(C[C@H](NC(=O)[C@H](CO)NC(=O)[C@@H](Cc2cccnc2)NC(=O)[C@@H](Cc2ccc(Cl)cc2)NC(=O)[C@@H](Cc2ccc3ccccc3c2)NC(C)=O)C(=O)N[C@H](Cc2ccc(NC(C)=O)cc2)C(=O)N[C@H](C(=O)N[C@@H](CCCCNC(C)C)C(=O)N2CCC[C@H]2C(=O)N[C@H](C)C(N)=O)N(C)C(C)=O)cc1 | 1.7 nM
20 | CC(=O)Nc1ccc(C[C@H](NC(=O)[C@H](CO)NC(=O)[C@@H](Cc2cccnc2)NC(=O)[C@@H](Cc2ccc(Cl)cc2)NC(=O)[C@@H](Cc2ccc3ccccc3c2)NC(C)=O)C(=O)N[C@H](Cc2ccc(NC(C)=O)cc2)C(=O)N[C@@H](CC(C)C)C(=O)NC(NC(=O)CNC(=N)N)C(=O)N2CCC[C@H]2C(=O)N[C@H](C)C(N)=O)cc1 (stereo partly drawn) | 0.74 nM
21 | CC(=O)Nc1ccc(C[C@H](NC(=O)[C@H](CO)NC(=O)[C@@H](Cc2cccnc2)NC(=O)[C@@H](Cc2ccc(Cl)cc2)NC(=O)[C@@H](Cc2ccc3ccccc3c2)NC(C)=O)C(=O)N[C@H](Cc2ccc(NC(C)=O)cc2)C(=O)N[C@@H](NC(=O)C(C)C)C(=O)N[C@@H](CCCCNC(C)C)C(=O)N2CCC[C@H]2C(=O)N[C@H](C)C(N)=O)cc1 | 2 nM
22 | CC(=O)Nc1ccc(C[C@H](NC(=O)[C@H](CO)NC(=O)[C@@H](Cc2cccnc2)NC(=O)[C@@H](NC(=O)c2cn[nH]c2N)NC(=O)[C@@H](Cc2ccc3ccccc3c2)NC(C)=O)C(=O)N[C@H](Cc2ccc(NC(C)=O)cc2)C(=O)N[C@@H](CC(C)C)C(=O)N[C@@H](CCCCNC(C)C)C(=O)N2CCC[C@H]2C(=O)N[C@H](C)C(N)=O)cc1 (single isomer, unassigned) | > 1000 nM
23 | CC(=O)Nc1ccc(C[C@H](NC(=O)[C@H](CO)NC(=O)[C@@H](Cc2cccnc2)NC(=O)[C@H](NC(=O)c2cn[nH]c2N)NC(=O)[C@@H](Cc2ccc3ccccc3c2)NC(C)=O)C(=O)N[C@H](Cc2ccc(NC(C)=O)cc2)C(=O)N[C@@H](CC(C)C)C(=O)N[C@@H](CCCCNC(C)C)C(=O)N2CCC[C@H]2C(=O)N[C@H](C)C(N)=O)cc1 | 2500 nM
